# Sampled rows, rich in hits. Any-hit rate of the full collection: about 1.8%.
# Jurkat NFkB inh: inhibitors of induced NF-kB luciferase reporter, primary screen, TCR NF-kB activation inhibitor project, cell-based, luminescence, uHTS. hit rate 0.53% among 330,000. inhibition, % at 4 µM. Jurkat, PMA/ionomycin-induced NF-kB luciferase reporter; in the data active = inhibition above about 50%
# GalR3 antagonist: GalR3 antagonists in HEK293 cells, primary screen, cell-based, fluorescence readout. AID 651719, 2012. HEK293 GalR3-CNG cAMP membrane potential fluorescence; galR3 body fused to GalR1 C-terminus. hit rate 0.44% among 360,000. inhibition, % at 3 µM;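 active = inhibition above the screen-wide average plus 3 SD, cut at about 13% in these data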;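 note: forskolin and galanin both at EC90 stimulate the cells; cAMP rise reported by CNG channel membrane potential dye signal; 0% = forskolin plus galanin with DMSO and 100% = forskolin alone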
# NR2E3 ag-1: NR2E3 agonists in two-hybrid cells, primary screen, cell-based, luminescence, CHO-S, Gal4-NCOR/VP16-NR2E3. Photoreceptor-specific nuclear receptor (Homo sapiens), Q9Y5X4. luciferase. inhibition of corepressor binding, % at 3.98 µM. hit rate 0.35% among 360,000;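 active = inhibition above the mean of all tested compounds plus 3 SD, cut at about 70% in these data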;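 note: 0% = DMSO with NR2E3 transfected cells and 100% = cells lacking NR2E3 construct; higher means lower luciferase signal from less NR2E3 corepressor binding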
# Target sequence (Q9Y5X4 whole entry, looked up, the tested form may be a part): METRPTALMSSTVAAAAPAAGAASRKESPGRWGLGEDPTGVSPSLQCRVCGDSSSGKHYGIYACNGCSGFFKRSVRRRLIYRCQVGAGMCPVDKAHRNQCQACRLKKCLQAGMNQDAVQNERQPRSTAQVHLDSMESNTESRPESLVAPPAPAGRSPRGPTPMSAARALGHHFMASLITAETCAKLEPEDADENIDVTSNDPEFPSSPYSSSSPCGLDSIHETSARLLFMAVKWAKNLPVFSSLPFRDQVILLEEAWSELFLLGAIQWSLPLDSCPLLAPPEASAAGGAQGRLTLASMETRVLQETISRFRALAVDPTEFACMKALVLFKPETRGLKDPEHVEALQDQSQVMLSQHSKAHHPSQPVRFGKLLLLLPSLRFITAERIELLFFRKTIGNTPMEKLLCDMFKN
# NR2E3 ag-2: inhibitors of NR2E3-RetCOR corepressor binding, primary screen, NR2E3 agonist project, biochemical, TR-FRET, GST-NR2E3, biotin-RetCOR | hit rate 0.12% among 320,000 | AID 2300, 2010 | 1536-well | inhibition of corepressor binding, % at 4.78 µM | Photoreceptor-specific nuclear receptor (Homo sapiens), Q9Y5X4;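 active = percent inhibition above the cutoff of mean plus 3 SD of all tested compounds, set per screening campaign, cut at about 20% in these data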;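 note: 0% = DMSO wells and 100% = biotin wells as full block of FRET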
#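 System: GST-tagged NR2E3 plus biotinylated RetCOR corepressor; Amount: 1.35 nM GST-tagged NR2E3 final; Dosing: single nominal compound dose of 4.8 µM; Schedule: 5 h incubation at 4 °C; Technique: TR-FRET with europium anti-GST and streptavidin-D2, 340 nm excitation; Controls: biotin wells as high control, 0.6% DMSO wells as low control.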
# 697 NFkB inh: inhibitors of PMA/ionomycin-induced NF-kB reporter, 697 cells, primary screen, B-cell NF-kB inhibitor project, cell-based, luminescence, uHTS. hit rate 0.33% among 330,000. 697 B-cell NF-kB luciferase reporter, 16 h. inhibition, % at 4 µM; in the data active = inhibition above about 35%
# Gli-Sufu antag: Gli-Sufu pathway antagonists, primary screen, luciferase luminescence, Sufu-KO-LIGHT cells, uHTS. Sufu-KO-LIGHT fibroblasts, Gli luciferase reporter luminescence. inhibition, % at 5 µM. hit rate 0.74% among 340,000;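 active = inhibition above about 55%, limit read from the data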;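 note: 0% = DMSO-treated cells and 100% = wells with medium but no cells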
# 697 NFkB conf: PMA/ionomycin-induced NF-kB reporter inhibitors, 697 retest, confirmation, B-cell NF-kB inhibitor project, cell-based, luminescence, single concentration. inhibition, % at 4 µM. 697 B-cell NF-kB luciferase, 16 h. shares compounds with 697 NFkB inh. hit rate 35% among 2,000. AID 449746, 2010; in the data active = inhibition mostly above about 28%, no sharp cut-off; inactive = mostly below about 22%
# * marks the source's active call; other numbers are inactive results; i = inactive; . = no result given.
SMILES,Jurkat NFkB inh,GalR3 antagonist,NR2E3 ag-1,NR2E3 ag-2,697 NFkB inh,Gli-Sufu antag,697 NFkB conf
Cc1ccc(NC(=O)CCNS(=O)(=O)c2ccc3c(c2)oc(=O)n3C)cc1,16,-7,-22,1,41*,1,8
COc1ccc2[nH]c3c(c2c1)CCN1C(=O)C(CC(=O)NCc2cccc(C(F)(F)F)c2)C[C@H](C(=O)N(C(C)C)C(C)C)[C@@]31C (some centres not stated),.,-7,21,.,35*,1,24
Cc1nc2ccc(NS(=O)(=O)c3ccc(F)cc3F)cc2s1,-4,-7,16,0,-14,0,.
O=C(NC(=S)NCc1ccccc1)c1ccccc1F,-10,-1,6,-5,-14,-9,.
COC(=O)c1ccc(NS(=O)(=O)c2ccc(S(=O)(=O)N3CCOCC3)cc2)cc1,9,-4,-21,.,-1,-15,.
O=[N+]([O-])c1nccn1CC(O)CCN1CCOCC1 (configuration not stated),.,-9,.,.,.,.,.
O=C(Nc1ccc(N2CCN(C(=O)c3cccs3)CC2)cc1)c1ccco1,9,-8,-23,5,11,-6,.
COC(=O)[C@]12C[C@H](CC(=O)N3CCCCC3)C(=O)N(Cc3ccccc3)C1=C[C@H](C(C)C)O[C@@H]2C1CC1,.,1,.,.,.,.,.
C[C@H](O)[C@@H]1C(=O)N2CCc3c([nH]c4ccccc34)[C@@H]2C[C@@H]1N(C)C(=O)Nc1ccc(Br)cc1,.,-5,.,.,.,.,.
c1ccc2nc(-c3ccc(N4CCOCC4)cc3)ccc2c1,-67,-5,-73,10,-348,-24,-291
Cc1[nH]n2c(=O)cc(C(C)C)nc2c1-c1ccccc1,-3,1,7,0,-10,-10,.
COc1ccc(C(=O)Nc2cccc(NC(=O)c3ccc(OC)c(OC)c3)n2)cc1OC,41,-9,-30,-2,39*,-10,47*
Nc1nonc1-n1nnc(C(=O)N/N=C/c2ccccc2)c1CSc1ccccc1,-9,0,-24,1,-7,5,.
COc1ccccc1NC(=O)N1CCc2c([nH]c3ccccc23)C1C(F)(F)F (configuration not stated),13,-6,-3,0,35*,2,8
CCCCCN1CSC(=S)N(Cc2ccccc2)C1,-6,-2,-21,0,18,21,.
COc1ccc(CN(C(=O)COc2ccccc2)c2ccccc2C(=O)O)cc1,4,5,4,-1,13,9,.
CCn1c(SCC(=O)NNC(=O)Cc2ccccc2)nnc1-c1ccncc1,9,-2,-15,1,5,-6,.
Cc1ccc(NC(=O)c2ccsc2)cc1NS(C)(=O)=O,-10,.,-4,-1,18,-2,.
COC(=O)[C@@H]1CC[C@H](C)[C@@H](c2ccc(C)cc2)N1C(=O)c1ccc(/C=N/O[C@@H](C)c2cn([C@H](CO)Cc3ccccc3)nn2)cc1,28,.,.,0,52*,.,26
COCCCNC(=S)Nc1ccc2nc3n(c(=O)c2c1)CCCCC3,-10,0,-6,3,35*,-3,4
Cc1ccc(C(=O)/C=C/Nc2cccc(O)c2)cc1,-70,-3,-142,2,-109,-49,.
COc1ccc(-c2ccc(F)cc2)cc1[C@H]1[C@H]2C=CC[C@@H](C)[C@@H]2C(=O)N1Cc1ccccc1,0,-6,-6,4,40*,35,46*
O=C(O)c1cccc(Nc2ncnc3sccc23)c1,-17,-6,-28,-3,52*,3,0
CCc1ccc(/C=C2/SC(=S)N(CCC(=O)Nc3cccc(C(=O)O)c3)C2=O)cc1,-9,2,15,3,50*,30,59*
Cc1nc(SC(C)C(=O)NCC2CCCO2)c2cc(-c3ccccc3)sc2n1 (configuration not stated),-67,-6,-14,2,i,-17,i
SMILES,Jurkat NFkB inh,GalR3 antagonist,NR2E3 ag-1,NR2E3 ag-2,697 NFkB inh,Gli-Sufu antag,697 NFkB conf
COc1ccc(OCc2cccc(C(=O)NN)c2)cc1,6,-2,-210,-1,68*,-155,29*
CC(C)c1ccc(S(=O)(=O)N2CCN(C(C)C(=O)Nc3ccccc3-c3ccccc3)CC2)cc1 (configuration not stated),15,2,-30,-1,35*,24,15
CN1C(=O)CC(c2ccco2)Sc2ccccc21 (configuration not stated),-2,-6,3,0,39*,10,29*
Cn1cccc1C(=O)C(=O)Nc1ccc(Cl)cc1,-112,-4,-167,0,-162,-85,.
Cc1ccccc1C(=O)N[C@H](C(=O)N1CCC[C@H]1C(=O)NCCc1ccccc1Cl)C(C)C,.,-7,.,.,.,.,.
O=C(NC(Cc1c[nH]c2ccccc12)C(=O)Nc1ccc(F)c([N+](=O)[O-])c1)c1cccs1 (configuration not stated),-44,-5,-2,0,i,3,-265
CC1C(=O)Nc2ccc(S(=O)(=O)NCCc3ccc(Cl)cc3)cc2NC1=O (configuration not stated),11,.,-15,1,10,1,.
COc1ccc(C2O[C@@H](C)[C@@H]3C(=O)N4CCc5c([nH]c6ccccc56)[C@@H]4C[C@@H]3N2C)cc1 (some centres not stated),.,-2,.,.,.,.,.
Cc1cc2ccccn2c1C(=O)c1cc([N+](=O)[O-])cc([N+](=O)[O-])c1,16,-7,18,2,-3,-6,.
Cc1ccccc1-c1nnc(SCC(=O)Nc2cccc(C)c2C)o1,-33,-3,-10,-2,37*,-16,14
Cc1ccnc2c1ccc1ccccc12,-2,-10,-20,-3,9,-5,.
Cc1nc2ccc(NC(=O)c3cnc(Cl)c(Cl)c3)cc2s1,-1,-6,-34,1,0,-8,.
COc1cccc(C2=NOC(C(=O)NCc3ccccc3)C2)c1 (configuration not stated),.,-3,-16,2,.,-1,.
Cc1ccc(NC(=O)c2sc3ccccc3c2Cl)nc1,-56,3,-149,8,-311,-64,-275
Cc1cc(-c2ccc(C(=O)O)s2)cnc1N,-5,0,-20,1,-62,-37,.
O=C(Nc1nnc(SCc2ccc(F)cc2)s1)c1cccnc1Cl,6,-2,6,2,-5,-8,.

# Screens deposited in PubChem by several laboratories.
